Legend:
P388 [1] = assay: Inhibition of DNA synthesis was measured as the concentration required to cause 50% reduction (in 1h) in methyl [3H]thymidine incorporation into acid precipitable material using P388 cells; type: functional, cell-based; details: Mus musculus
How it was run: (§1)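 P388 cells were exposed for 1 h. IC50 (µM) was taken as 50% reduction of methyl-[3H]thymidine (DNA) or 2-[14C]uridine (RNA) incorporation into acid-precipitable material. The ratio is IC50 DNA divided by IC50 RNA.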

P388 [2] = assay: Inhibition of RNA synthesis was measured as the concentration required to cause 50% reduction (in 1h) in 2-[14C]uridine incorporation into acid precipitable material using P388 cells; type: functional, cell-based; details: Mus musculus, P388, 1 h
[3] = Minimum tolerated dose is the lethal dose for 10% normal mice for deaths during 21 days; type: ADME, organism-based; details: mouse, in vivo
How it was run: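 Tumor-free male BDF1 mice (18–22 g) received a broad dose range ip in 5% dimethyl sulfoxide-saline on days 1, 5 and 9. Deaths were recorded over 21 days. The LD10 (dose killing 10% of animals) was calculated from a plot of log-dose vs. percent mortality.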

[4] = Therapeutic index (MTD/MED) value of the compound; details: read-out: TI
Rattus norvegicus [5] = species on record: Rattus norvegicus; assay: Compound tested for adrenochrome formation in rat hepatic mycrosomal incubation; type: functional
How it was run: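 Adrenochrome assay for superoxide: epinephrine in 0.01 N HCl plus 300 µg of phenobarbital-induced rat liver microsomes at 37 °C. NADPH 0.4 mM was added to the sample side 1 min later, and the rate was read at 480 nm (ε 4.02 mM−1 cm−1). Drugs were at ≤100 µM, made in 150 mM KCl–50 mM Tris, pH 7.4. Percent stimulation is over basal rate, in triplicate.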

Rattus norvegicus [6] = species on record: Rattus norvegicus; assay: Compound tested for NADPH oxidation in rat hepatic mycrosomal incubation; type: functional
How it was run: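 Phenobarbital-induced male Sprague-Dawley rat liver microsomes were placed in both cuvettes, without epinephrine. NADPH 0.4 mM was added to the sample side only, and absorbance was read at 340 nm. Percent stimulation = (drug rate − basal)/basal × 100. Values are the average ± standard errors of triplicates.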

[7] = IC50 DNA/IC50 RNA ratio of the compound; type: functional; how it was run: as §1

Cc1c2oc3c(C)c4oc(-c5ccccc5)nc4c(C(=O)N[C@@H]4C(=O)N[C@H](C(C)C)C(=O)N5CCC[C@H]5C(=O)N(C)CC(=O)N(C)[C@@H](C(C)C)C(=O)O[C@@H]4C)c3nc-2c(C(=O)N[C@@H]2C(=O)N[C@H](C(C)C)C(=O)N3CCC[C@H]3C(=O)N(C)CC(=O)N(C)[C@@H](C(C)C)C(=O)O[C@@H]2C)cc1=O
IC50 (P388 [1]): 5.7 µM
IC50 (P388 [2]): 3200 nM
MTD at 504 h [3]: 2 mg/kg
selectivity ratio [4]: 10

CCN(CC)C(=O)c1c2nc3c(C(=O)N(CC)CC)c4nc(C)oc4c(C)c3oc-2c(C)c(=O)c1N
adrenochrome formation (Rattus norvegicus [5]): 2.13 nM min-1 (mg of protein)-1
NADPH oxidation (Rattus norvegicus [6]): 8.9 nM min-1 (mg of protein)-1

Cc1c2oc3c(C)c(O)c(N)c(C(=O)N[C@@H]4C(=O)N[C@H](C(C)C)C(=O)N5CCC[C@H]5C(=O)N(C)CC(=O)N(C)[C@@H](C(C)C)C(=O)O[C@@H]4C)c3nc-2c(C(=O)N[C@@H]2C(=O)N[C@H](C(C)C)C(=O)N3CCC[C@H]3C(=O)N(C)CC(=O)N(C)[C@@H](C(C)C)C(=O)O[C@@H]2C)c(N)c1=O
IC50 (P388 [1]): 1.11 µM
IC50 (P388 [2]): 1150 nM
MTD at 504 h [3]: 2.4 mg/kg
selectivity ratio [4]: 96

Cc1c2oc3c(C)c(O)c(N)c(C(=O)N[C@H]4C(=O)N[C@@H](C(C)C)C(=O)N5CCC[C@H]5C(=O)N(C)CC(=O)N(C)[C@H](C(C)C)C(=O)O[C@H]4C)c3nc-2c(C(=O)N[C@@H]2C(=O)N[C@H](C(C)C)C(=O)N3CCC[C@@H]3C(=O)N(C)CC(=O)N(C)[C@@H](C(C)C)C(=O)O[C@@H]2C)cc1=O
Ratio [7]: 1

Cc1c2oc3c(C)c4oc(-c5ccccc5)nc4c(C(=O)N[C@H]4C(=O)N[C@@H](C(C)C)C(=O)N5CCC[C@H]5C(=O)NCC(=O)N(C)[C@H](C(C)C)C(=O)O[C@H]4C)c3nc-2c(C(=O)N[C@@H]2C(=O)N[C@H](C(C)C)C(=O)N3CCC[C@@H]3C(=O)NCC(=O)N[C@@H](C(C)C)C(=O)O[C@@H]2C)cc1=O
Ratio [7]: 1.78

Cc1c2oc3c(C)c(O)c(N)c(C(=O)N[C@H]4C(=O)N[C@@H](C(C)C)C(=O)N5CCC[C@H]5C(=O)N(C)CC(=O)N(C)[C@H](C(C)C)C(=O)O[C@H]4C)c3nc-2c(C(=O)N[C@@H]2C(=O)N[C@H](C(C)C)C(=O)N3CCC[C@@H]3C(=O)N(C)CC(=O)N(C)[C@@H](C(C)C)C(=O)O[C@@H]2C)c(N)c1=O
Ratio [7]: 0.97

Cc1c2oc3c(C)c(O)c(N)c(C(=O)N[C@@H]4C(=O)N[C@H](C(C)C)C(=O)N5CCC[C@H]5C(=O)N(C)CC(=O)N(C)[C@@H](C(C)C)C(=O)O[C@@H]4C)c3nc-2c(C(=O)N[C@@H]2C(=O)N[C@H](C(C)C)C(=O)N3CCC[C@H]3C(=O)N(C)CC(=O)N(C)[C@@H](C(C)C)C(=O)O[C@@H]2C)cc1=O
IC50 (P388 [1]): 5.1 µM
IC50 (P388 [2]): 5100 nM
MTD at 504 h [3]: 3.5 mg/kg
selectivity ratio [4]: 13

Cc1c2oc3c(C)c4oc(-c5ccccc5)nc4c(C(=O)N[C@@H]4C(=O)N[C@H](C(C)C)C(=O)N5CCC[C@H]5C(=O)N(C)CC(=O)N(C)[C@@H](C(C)C)C(=O)O[C@@H]4C)c3nc-2c(C(=O)N[C@@H]2C(=O)N[C@H](C(C)C)C(=O)N3CCC[C@H]3C(=O)N(C)CC(=O)N(C)[C@@H](C(C)C)C(=O)O[C@@H]2C)c(N)c1=O
IC50 (P388 [1]): 0.8 µM
IC50 (P388 [2]): 70 nM
MTD at 504 h [3]: 1.8 mg/kg
selectivity ratio [4]: 60

Reference: ChEMBL document CHEMBL1123113, “"Reverse" and "symmetrical" analogues of actinomycin D: metabolic activation and in vitro and in vivo tumor growth inhibitory activities” (J Med Chem, 1985)
